Reference: ChEMBL document CHEMBL1152865, “Synthesis and antimycobacterial activities of novel 6-nitroquinolone-3-carboxylic acids” (Eur J Med Chem, 2009)
In brackets after ≈: the same amount, converted by molar mass.

Experiments:
[1] = Inhibition of Mycobacterium smegmatis DNA gyrase assessed as inhibition of relaxed circular pUC18 supercoiling activity by agarose gel electrophoresis; design: species or system Mycolicibacterium smegmatis
Method in brief: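 Gyrase purified from M. smegmatis, pre-incubated with compound in DMSO. Then 400 ng relaxed pUC18 added in 35 mM Tris-HCl pH 7.5, 5 mM MgCl2, 25 mM potassium glutamate, 2 mM spermidine, 2 mM ATP, BSA, yeast tRNA and 5% glycerol. Incubated 30 min at 37 °C; read-out by agarose gel electrophoresis. Ciprofloxacin and 5% DMSO reactions run as controls.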

[2] = system: Mycobacterium tuberculosis; assay: Antibacterial activity against Mycobacterium tuberculosis H37Rv by agar dilution method; assay type: functional
Method in brief: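 Agar dilution in Middlebrook 7H11 agar supplemented with OADC, following an approach similar to NCCLS guidance. MIC determined in duplicate.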

[3] = system: Mycolicibacterium smegmatis; assay: Antibacterial activity against Mycobacterium smegmatis ATCC 14468 by agar dilution method; assay type: functional
Method in brief: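 Agar dilution on Middlebrook 7H11 agar with OADC supplement, following an NCCLS-type procedure; MIC read in duplicate.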

[4] = Cytotoxicity against african green monkey Vero cells after 72 hrs by MTT assay; assay type: cell-based; details: chlorocebus sabaeus
Method in brief: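 Cells exposed to compound for 72 h; viability from cellular MTT conversion to formazan; CC50 derived.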

Compound	IC50 [1] [µg/mL]	MIC [2] [µM]	MIC [3] [µM]	CC50 at 72 h [4] [µM]
CC(C)(C)n1cc(C(=O)O)c(=O)c2cc([N+](=O)[O-])c(N3CCN(C(c4ccccc4)c4ccc(Cl)cc4)CC3)cc21 (stereo not given)	30 (≈ 52.2 µM)	5.44 (≈ 3.13 µg/mL)	10.9 (≈ 6.25 µg/mL)	–
CC(C)(C)NC(=O)C1c2ccccc2CCN1c1cc2c(cc1[N+](=O)[O-])c(=O)c(C(=O)O)cn2-c1ccc(F)cc1 (stereo not given)	–	5.6 (≈ 3.13 µg/mL)	22.4 (≈ 12.5 µg/mL)	–
Cc1onc(-c2c(F)cccc2F)c1C(=O)N1CCN(c2cc3c(cc2[N+](=O)[O-])c(=O)c(C(=O)O)cn3C2CC2)CC1	–	2.69 (≈ 1.56 µg/mL)	10.8 (≈ 6.25 µg/mL)	–
Cc1onc(-c2c(F)cccc2F)c1C(=O)N1CCN(c2cc3c(cc2[N+](=O)[O-])c(=O)c(C(=O)O)cn3C(C)(C)C)CC1	30 (≈ 50.4 µM)	2.62 (≈ 1.56 µg/mL)	10.5 (≈ 6.25 µg/mL)	105
O=C(O)c1cn(-c2ccc(F)cc2)c2cc(N3CCN(C(c4ccccc4)c4ccc(Cl)cc4)CC3)c([N+](=O)[O-])cc2c1=O (stereo not given)	–	10.2 (≈ 6.25 µg/mL)	40.8 (≈ 25 µg/mL)	–
Cc1onc(-c2c(F)cccc2F)c1C(=O)N1CCN(c2cc3c(cc2[N+](=O)[O-])c(=O)c(C(=O)O)cn3-c2ccc(F)cc2)CC1	–	4.94 (≈ 3.13 µg/mL)	19.7 (≈ 12.5 µg/mL)	–
O=C(O)c1cn(-c2ccc(F)cc2)c2cc(N3CCN(C(=O)C4COc5ccccc5O4)CC3)c([N+](=O)[O-])cc2c1=O (stereo not given)	30 (≈ 52.2 µM)	2.72 (≈ 1.56 µg/mL)	10.9 (≈ 6.25 µg/mL)	54.4
O=C(O)c1cn(-c2ccc(F)cc2)c2cc(N3CCC(N4CCCCC4)CC3)c([N+](=O)[O-])cc2c1=O	–	6.33 (≈ 3.13 µg/mL)	25.3 (≈ 12.5 µg/mL)	–
CN1CCN(c2cc3c(cc2[N+](=O)[O-])c(=O)c(C(=O)O)cn3-c2ccc(F)cc2)CC1c1ccccc1 (stereo not given)	–	6.23 (≈ 3.13 µg/mL)	24.9 (≈ 12.5 µg/mL)	–
O=C(O)c1cn(-c2ccc(F)cc2)c2cc(N3CCSCC3)c([N+](=O)[O-])cc2c1=O	–	14.6 (≈ 6.25 µg/mL)	29.1 (≈ 12.5 µg/mL)	–
CC(C)(C)n1cc(C(=O)O)c(=O)c2cc([N+](=O)[O-])c(N3CCSCC3)cc21	–	7.99 (≈ 3.13 µg/mL)	31.9 (≈ 12.5 µg/mL)	–
O=C(O)c1cn2c(n1)CN(c1cc3c(cc1[N+](=O)[O-])c(=O)c(C(=O)O)cn3C1CC1)CC2	–	1.78 (≈ 0.782 µg/mL)	7.12 (≈ 3.13 µg/mL)	142
CC(C)(C)n1cc(C(=O)O)c(=O)c2cc([N+](=O)[O-])c(N3CCn4cc(C(=O)O)nc4C3)cc21	–	6.87 (≈ 3.13 µg/mL)	54.9 (≈ 25 µg/mL)	–
CC(C)(C)NC(=O)C1c2ccccc2CCN1c1cc2c(cc1[N+](=O)[O-])c(=O)c(C(=O)O)cn2C(C)(C)C (stereo not given)	–	12 (≈ 6.25 µg/mL)	24 (≈ 12.5 µg/mL)	–
CC1CN(c2cc3c(cc2[N+](=O)[O-])c(=O)c(C(=O)O)cn3C2CC2)CC(C)O1 (stereo not given)	–	2.01 (≈ 0.779 µg/mL)	8.08 (≈ 3.13 µg/mL)	–
O=C(O)c1cn(-c2ccc(F)cc2)c2cc(N3CCN(Cc4ccc5c(c4)OCO5)CC3)c([N+](=O)[O-])cc2c1=O	–	2.85 (≈ 1.56 µg/mL)	22.9 (≈ 12.5 µg/mL)	–
O=C(O)c1cn(C2CC2)c2cc(N3CCN(C(c4ccccc4)c4ccc(Cl)cc4)CC3)c([N+](=O)[O-])cc2c1=O (stereo not given)	–	5.59 (≈ 3.12 µg/mL)	5.59 (≈ 3.12 µg/mL)	–
O=C(O)c1cn(C2CC2)c2cc(N3CCN(C(=O)c4ccco4)CC3)c([N+](=O)[O-])cc2c1=O	30 (≈ 66.3 µM)	0.69 (≈ 0.312 µg/mL)	1.39 (≈ 0.629 µg/mL)	111
O=C(O)c1cn(-c2ccc(F)cc2)c2cc(N3CCN(C(=O)c4ccco4)CC3)c([N+](=O)[O-])cc2c1=O	–	6.18 (≈ 3.13 µg/mL)	24.7 (≈ 12.5 µg/mL)	–
CC1CN(c2cc3c(cc2[N+](=O)[O-])c(=O)c(C(=O)O)cn3-c2ccc(F)cc2)CC(C)O1 (stereo not given)	20 (≈ 45.3 µM)	3.53 (≈ 1.56 µg/mL)	14.2 (≈ 6.25 µg/mL)	70.8
CC(C)(C)n1cc(C(=O)O)c(=O)c2cc([N+](=O)[O-])c(N3CCC(N4CCCCC4)CC3)cc21	–	6.86 (≈ 3.13 µg/mL)	27.4 (≈ 12.5 µg/mL)	–
O=C(O)c1cn(C2CC2)c2cc(N3CCC(O)(c4ccc(Cl)cc4)CC3)c([N+](=O)[O-])cc2c1=O	5 (≈ 10.3 µM)	0.81 (≈ 0.392 µg/mL)	3.22 (≈ 1.56 µg/mL)	129
CC1CN(c2cc3c(cc2[N+](=O)[O-])c(=O)c(C(=O)O)cn3C(C)(C)C)CC(C)O1 (stereo not given)	–	7.76 (≈ 3.13 µg/mL)	31 (≈ 12.5 µg/mL)	–

Compound	IC50 [1] [µg/mL]	MIC [2] [µM]	MIC [3] [µM]	CC50 at 72 h [4] [µM]
CC(C)(C)n1cc(C(=O)O)c(=O)c2cc([N+](=O)[O-])c(N3CCC(O)(c4ccc(Cl)cc4)CC3)cc21	–	6.26 (≈ 3.13 µg/mL)	25 (≈ 12.5 µg/mL)	–
CCN(CC)C(=O)C1CCCN(c2cc3c(cc2[N+](=O)[O-])c(=O)c(C(=O)O)cn3-c2ccc(F)cc2)C1 (stereo not given)	–	6.13 (≈ 3.13 µg/mL)	24.5 (≈ 12.5 µg/mL)	–
COc1ccc(CC2C3=C(CCCC3)CCN2c2cc3c(cc2[N+](=O)[O-])c(=O)c(C(=O)O)cn3C2CC2)cc1 (stereo not given)	–	3.04 (≈ 1.61 µg/mL)	24.3 (≈ 12.9 µg/mL)	–
CC(C)(C)n1cc(C(=O)O)c(=O)c2cc([N+](=O)[O-])c(N3CCC(n4c(=O)[nH]c5cc(Cl)ccc54)CC3)cc21	–	5.79 (≈ 3.13 µg/mL)	23.1 (≈ 12.5 µg/mL)	–
CC(C)(C)n1cc(C(=O)O)c(=O)c2cc([N+](=O)[O-])c(N3CCC4(CC3)OCCO4)cc21	–	7.45 (≈ 3.21 µg/mL)	29 (≈ 12.5 µg/mL)	–
CC(C)(C)n1cc(C(=O)O)c(=O)c2cc([N+](=O)[O-])c(N3CCN(C(=O)c4ccco4)CC3)cc21	30 (≈ 64 µM)	6.68 (≈ 3.13 µg/mL)	13.3 (≈ 6.25 µg/mL)	–
CCN(CC)C(=O)C1CCCN(c2cc3c(cc2[N+](=O)[O-])c(=O)c(C(=O)O)cn3C(C)(C)C)C1 (stereo not given)	–	6.62 (≈ 3.13 µg/mL)	26.4 (≈ 12.5 µg/mL)	–
O=C(O)c1cn(C2CC2)c2cc(N3CCC4(CC3)OCCO4)c([N+](=O)[O-])cc2c1=O	–	3.76 (≈ 1.56 µg/mL)	15.1 (≈ 6.25 µg/mL)	–
O=C(O)c1cn(-c2ccc(F)cc2)c2cc(N3CCC4(CC3)OCCO4)c([N+](=O)[O-])cc2c1=O	–	6.67 (≈ 3.13 µg/mL)	26.6 (≈ 12.5 µg/mL)	–
O=C(O)c1cn(C2CC2)c2cc(N3CCN(C(=O)C4COc5ccccc5O4)CC3)c([N+](=O)[O-])cc2c1=O (stereo not given)	–	2.99 (≈ 1.56 µg/mL)	12 (≈ 6.25 µg/mL)	–
COc1ccc(CC2C3=C(CCCC3)CCN2c2cc3c(cc2[N+](=O)[O-])c(=O)c(C(=O)O)cn3-c2ccc(F)cc2)cc1 (stereo not given)	–	5.36 (≈ 3.13 µg/mL)	21.4 (≈ 12.5 µg/mL)	–
O=C(O)c1cn(-c2ccc(F)cc2)c2cc(N3CCC(n4c(=O)[nH]c5cc(Cl)ccc54)CC3)c([N+](=O)[O-])cc2c1=O	–	5.42 (≈ 3.13 µg/mL)	43.3 (≈ 25 µg/mL)	–
CC(C)(C)n1cc(C(=O)O)c(=O)c2cc([N+](=O)[O-])c(N3CCN(Cc4ccc5c(c4)OCO5)CC3)cc21	–	3.07 (≈ 1.56 µg/mL)	24.6 (≈ 12.5 µg/mL)	–
O=C(O)c1cn2c(n1)CN(c1cc3c(cc1[N+](=O)[O-])c(=O)c(C(=O)O)cn3-c1ccc(F)cc1)CC2	–	12.7 (≈ 6.25 µg/mL)	50.7 (≈ 25 µg/mL)	–
O=C(O)c1cn(C2CC2)c2cc(N3CCC(n4c(=O)[nH]c5cc(Cl)ccc54)CC3)c([N+](=O)[O-])cc2c1=O	20 (≈ 38.2 µM)	1.49 (≈ 0.781 µg/mL)	2.97 (≈ 1.56 µg/mL)	–
CC(C)(C)NC(=O)C1c2ccccc2CCN1c1cc2c(cc1[N+](=O)[O-])c(=O)c(C(=O)O)cn2C1CC1 (stereo not given)	30 (≈ 59.5 µM)	1.55 (≈ 0.782 µg/mL)	3.09 (≈ 1.56 µg/mL)	–
COc1ccc(CC2C3=C(CCCC3)CCN2c2cc3c(cc2[N+](=O)[O-])c(=O)c(C(=O)O)cn3C(C)(C)C)cc1 (stereo not given)	–	5.74 (≈ 3.13 µg/mL)	22.9 (≈ 12.5 µg/mL)	–
CN1CCN(c2cc3c(cc2[N+](=O)[O-])c(=O)c(C(=O)O)cn3C(C)(C)C)CC1c1ccccc1 (stereo not given)	–	16.1 (≈ 7.47 µg/mL)	64.4 (≈ 29.9 µg/mL)	–
O=C(O)c1cn(C2CC2)c2cc(N3CCSCC3)c([N+](=O)[O-])cc2c1=O	–	4.17 (≈ 1.57 µg/mL)	33.3 (≈ 12.5 µg/mL)	–
CCN(CC)C(=O)C1CCCN(c2cc3c(cc2[N+](=O)[O-])c(=O)c(C(=O)O)cn3C2CC2)C1 (stereo not given)	–	3.42 (≈ 1.56 µg/mL)	6.86 (≈ 3.13 µg/mL)	–
O=C(O)c1cn(-c2ccc(F)cc2)c2cc(N3CCC(O)(c4ccc(Cl)cc4)CC3)c([N+](=O)[O-])cc2c1=O	–	5.82 (≈ 3.13 µg/mL)	23.2 (≈ 12.5 µg/mL)	–
CC(C)(C)n1cc(C(=O)O)c(=O)c2cc([N+](=O)[O-])c(N3CCN(C(=O)C4COc5ccccc5O4)CC3)cc21 (stereo not given)	–	5.83 (≈ 3.13 µg/mL)	23.3 (≈ 12.5 µg/mL)	–
